Screens (PubChem BioAssay)
Rows were chosen to be rich in hits. Some 2.6% of all compounds tested hit in one or more screens of this group.
PRMT1 FP inh = inhibitors of human PRMT1; inhibition, % at 2.79 µM; 370,000 tested, 1.3% active; AID 652257; Q99873; recombinant PRMT1, activity-based probe fluorescence polarization;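 active = inhibition above about 21% made by adding two undisclosed values, limit read from the data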
SIAE inh = inhibitors of human sialic acid acetylesterase SIAE. Q9HAT2. SIAE FP-Rh probe binding, fluorescence polarization. 370,000 tested, 0.69% active. inhibition, % at 9.66 µM. AID 1053197;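 active = inhibition above a cutoff: mean of compounds within the control limits plus 3 SD of those, cut at about 17% in these data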
mABHD4 FP = inhibitors of mouse ABHD4; Q8VD66; purified mABHD4, FP-Rh probe fluorescence polarization; inhibition, % at 8.92 µM; 370,000 tested, 0.54% active;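 active = inhibition exceeding the mean over every tested compound plus 3 SD, cut at about 30% in these data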
Target sequence (Q8VD66 whole entry, looked up): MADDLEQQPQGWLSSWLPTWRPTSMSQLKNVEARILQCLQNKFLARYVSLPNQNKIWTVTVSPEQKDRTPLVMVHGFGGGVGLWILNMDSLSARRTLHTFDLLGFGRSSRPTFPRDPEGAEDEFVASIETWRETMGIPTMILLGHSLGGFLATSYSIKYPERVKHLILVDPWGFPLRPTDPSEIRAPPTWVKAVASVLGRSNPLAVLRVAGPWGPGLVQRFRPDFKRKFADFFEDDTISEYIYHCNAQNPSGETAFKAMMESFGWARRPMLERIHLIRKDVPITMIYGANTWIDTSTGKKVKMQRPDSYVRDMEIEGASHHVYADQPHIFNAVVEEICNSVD
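Test system: mouse ABHD4 enzyme, wild type. Reagent: FP-Rh fluorescent activity-based probe, added after compound pre-incubation. Timing: pre-incubation 45 min, probe exposure 60 min, at 25 °C. Technique: FP readout, ex 525 nm / em 598 nm. Benchmarks: high control S159A mutant with DMSO, low control median of compound wells.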
TCR CD3 inh = blocks the human TCR-CD3 interaction | TAMRA-labeled TCR probe fluorescence, biochemical | inhibition, % at 9.4 µM | 360,000 tested, 0.37% active; in the data active = inhibition above about 19%;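 also: recombinant mutant TCR 2C K166C tagged with TAMRA read by polarization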
HTRA1 inhibitor = HTRA1 (human) protease inhibition. Q92743. 340,000 tested, 0.5% active. AID 504803. inhibition, % at 5.96 µM. recombinant HTRA1, FP-rhodamine activity-based probe, fluorescence polarization; in the data active = inhibition above about 36%
SIAE confirm = confirmation of human SIAE inhibitors; shares compounds with SIAE inh; SIAE FP-Rh activity-based probe, fluorescence polarization; inhibition, % at 9.66 µM; 2,300 tested, 13% active;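 active = mean inhibition of the replicates above the hit cutoff set in the primary screen, cut at about 17% in these data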;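 also: inhibitors lower polarization as more probe stays unbound to SIAE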
Large screens that a line does not name were inactive (follow-up assays come after a bar, where shown).

O=C(CCl)NCCNC(=O)c1cc(OCC(F)(F)F)ccc1OCC(F)(F)F	none (no result: HTRA1 inhibitor)
CCc1c(C)nc2nc(SCc3ccccc3)[nH]n2c1=O	none
CCOc1ccc2nc(SC3CC(=O)N(c4ccc(OC)cc4)C3=O)sc2c1 (stereo unspecified)	none
O=c1ccn(C2CC(O)C(COC(c3ccccc3)(c3ccccc3)c3ccccc3)O2)c(=O)[nH]1 (stereo unspecified)	none (no result: HTRA1 inhibitor)
CCOCCCN(C(=O)Cn1nnc(-c2ccc(OC)c(OC)c2)n1)C(C(=O)NCC1CCCO1)c1ccc(F)cc1 (stereo unspecified)	none
CSc1ncccc1C(=O)NC1CCCc2c1cnn2-c1ccc(C)c(C)c1 (stereo unspecified)	none
COc1ccc(NC(=S)NC(=O)/C=C/c2ccco2)cc1	none
CCC(C)N1C(=O)CN(C2CCCCCC2)C(=O)C1c1ccccc1F (stereo unspecified)	SIAE inh 19 | SIAE confirm inactive
O=C(CN(Cc1ccc(Br)cc1)S(=O)(=O)c1ccccc1)NCC1CCCO1 (stereo unspecified)	SIAE inh 18 | SIAE confirm inactive
CC(CC(=O)N1CCN(S(=O)(=O)c2ccc(Cl)cc2)CC1)n1cncn1 (stereo unspecified)	SIAE inh 18 | SIAE confirm inactive
COc1cccc(-c2cc(CNC(=O)[C@H]3O[C@@H](n4cnc(C(N)=O)n4)[C@H](O)[C@@H]3O)no2)c1	SIAE inh 77 (no result: HTRA1 inhibitor) | SIAE confirm 80
COc1cc(/C=N\NC(=O)c2ccc(Cn3cc(Br)c([N+](=O)[O-])n3)o2)cc(OC)c1O	SIAE inh 17 | SIAE confirm inactive
C[C@H](CO)N1C[C@H](C)[C@H](CN(C)S(=O)(=O)c2cccc(F)c2)Oc2cc(Br)ccc2S1(=O)=O	none
O=C(c1cccc(-c2ccccc2F)c1)N1CC[C@@H](N2CCC(O)CC2)[C@H](O)C1	none
S=C(NCC1CCCO1)Nc1ccccc1 (stereo unspecified)	SIAE inh 21 | SIAE confirm inactive
CC1CCN(C(=O)CSC2=NS(=O)(=O)c3cc(F)ccc3N2)CC1	none
O=C(N/N=C/C=C/c1ccco1)c1cccc([N+](=O)[O-])c1	SIAE inh 17.2 | SIAE confirm inactive
CCN1C(c2ccccc2)=C(c2ccccc2)S/C1=C\C=C1/SC(=S)N(C)C1=O	none
CC(=O)N1CCC2(CC1)C/C(=N\NC(=S)Nc1ccc(C)cc1)c1cc(O)ccc1O2	SIAE inh 26 | SIAE confirm inactive
COc1cccc(-c2cc(CNC(=O)[C@H]3O[C@@H](n4cnc5c(N)ncnc54)[C@H](O)[C@@H]3O)no2)c1	SIAE inh 20 (no result: HTRA1 inhibitor) | SIAE confirm 25
O=S(=O)(Nc1nccs1)c1ccc(Cl)cc1	SIAE inh 19 | SIAE confirm inactive
COc1cc2ccccc2cc1C(=O)N1CCCC1	SIAE inh 22.1 | SIAE confirm inactive
CN(C)Cc1c(O)ccc2occ(C(=O)c3ccc(F)cc3)c12	SIAE inh 22 | SIAE confirm inactive
O=C(c1ccccc1Cl)N1CCSCCS1(=O)=O	none (no result: HTRA1 inhibitor)
COc1ccc(NC(=O)CC2C(=O)N(C)C(=S)N2Cc2ccco2)cc1 (stereo unspecified)	SIAE inh 19.8 | SIAE confirm inactive
S=c1[nH]nc(-c2ccccc2)n1/N=C/C=C/c1ccco1	none
O=C(CSc1nnc(CN2CCOCC2)n1-c1ccc(Cl)cc1)Nc1cc(Cl)ccc1O	SIAE inh 26.6 | SIAE confirm inactive
COC(=O)C1=NN(C(=O)c2cccc(Cl)c2)C(O)(C(C)(C)C)C1 (stereo unspecified)	SIAE inh 24.2 | SIAE confirm inactive
CCN(CC)S(=O)(=O)c1ccc2c(c1)c(=O)c(C(=O)NCCc1ccc(OC)c(OC)c1)cn2C	none
COc1cccc(C2SCC(=O)N2c2ccc(C)cc2)c1OC (stereo unspecified)	none
O=[N+]([O-])c1ccc(-c2ccc(/C=N/O)o2)cc1	SIAE inh 25 (no result: HTRA1 inhibitor) | SIAE confirm inactive
Cc1ccc(OCC(=O)OCc2nc3scc(-c4ccccc4)c3c(=O)[nH]2)cc1C	SIAE inh 18 | SIAE confirm inactive
CN1CCN(NC(=O)c2c(-c3ccccc3)sc3ccccc23)CC1	none
CC(C)(C)c1cc[n+](-c2[nH]c(=O)sc2/C=N/N=C(\[O-])c2cccnc2)cc1	none
CCOC(=O)C1=C(C)N(c2ccccc2)C(=O)/C1=C\c1ccco1	none
Cc1ccc(S(=O)(=O)N2[C@@H](Cc3ccccc3)CO[C@H]2CC(=O)c2cccs2)cc1	none (no result: HTRA1 inhibitor)
CS(=O)(=O)N1CCN(c2ccc(NC(=S)NC(=O)c3ccccc3[N+](=O)[O-])cc2)CC1	SIAE inh 20.4 | SIAE confirm inactive
O=C(CN1CCN(C(=O)CNC(=O)c2ccc3c(c2)OCO3)CC1)Nc1ccc(F)cc1	none
CC1=C(C(=O)Nc2ccc(C)cc2)C(c2ccco2)NC(=O)N1 (stereo unspecified)	SIAE inh 23.3 | SIAE confirm inactive
CSc1nnc(C)c(/C=C/NOCc2ccc(Cl)cc2)n1	SIAE inh 18 | SIAE confirm inactive
